Test results taken from ChEMBL document CHEMBL1765029, “Synthesis and biological evaluation of estradiol linked pyrrolo[2,1-c][1,4]benzodiazepine (PBD) conjugates as potential anticancer agents” (2011).
Structures can show the parent of a compound that is named as a salt. The source made the active and inactive calls. The rule behind the calls is not given here.

What was measured:
MCF7 [1] = assay: Cytotoxicity against human MCF7 cells at 4 uM after 24 hrs by MTT assay; format: functional, cell-based
Outline: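 MCF-7 cells seeded at 10,000 per well, incubated overnight, then treated at 4 µM for 24 h; DMSO control. Medium replaced with MTT, 2 h at 37 °C. Formazan solubilised in extraction buffer, absorbance read at 570 nm, expressed as percent viability.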

MCF7 [2] = assay: Cell cycle arrest in human MCF7 cells assessed as accumulation at G0 phase using propidium iodide staining at 4 uM after 24 hrs by flow cytometry; format: functional
Outline: (§1)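 MCF-7 cells (5 × 10⁵ per 60 mm dish) grown 24 h, then exposed to 4 µM compound for a further 24 h; DMSO-treated control. Cells trypsinised, fixed in ice-cold 70% ethanol at 4 °C for 30 min, RNase-treated (1 mg/mL, 37 °C, 30 min), stained with propidium iodide/citrate/Triton X-100. DNA content read on 20,000 events by flow cytometry; percent cells per phase reported.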

MCF7 [3] = assay: Cell cycle arrest in human MCF7 cells assessed as accumulation at G1 phase using propidium iodide staining at 4 uM after 24 hrs by flow cytometry; format: functional; outline: as §1
MCF7 [4] = assay: Cell cycle arrest in human MCF7 cells assessed as accumulation at G2/M phase using propidium iodide staining at 4 uM after 24 hrs by flow cytometry; format: functional; outline: as §1
HOP-62 = assay: Cytotoxicity against human HOP62 cells by sulforhodamine B method; format: functional
MCF7 [5] = assay: Cytotoxicity against human MCF7 cells by sulforhodamine B method; format: functional
MCF7 [6] = assay: Cell cycle arrest in human MCF7 cells assessed as accumulation at S phase using propidium iodide staining at 4 uM after 24 hrs by flow cytometry; format: functional; outline: as §1
SiHa = assay: Cytotoxicity against human SiHa cells by sulforhodamine B method; format: functional
A2780 = assay: Cytotoxicity against human A2780 cells by sulforhodamine B method; format: functional
ZR-75-1 = assay: Cytotoxicity against human ZR-75-1 cells by sulforhodamine B method; format: functional
PC-3 = assay: Cytotoxicity against human PC3 cells by sulforhodamine B method; format: functional
[7] = Cytotoxicity against human DWD cells by sulforhodamine B method; format: functional
COLO 205 = assay: Cytotoxicity against human COLO205 cells by sulforhodamine B method; format: functional
KB = assay: Cytotoxicity against human KB cells by sulforhodamine B method; format: functional
A549 = assay: Cytotoxicity against human A549 cells by sulforhodamine B method; format: functional
[8] = Cytotoxicity against human Gurav cells by sulforhodamine B method; format: functional
MCF7 [9] = assay: Reduction in Cdk1 protein level in human MCF7 cells at 4 uM after 24 hrs by Western blot analysis; format: functional, cell-based
Outline: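 MCF-7 cells (5 × 10⁵ per 60 mm dish) grown 24 h, then treated at 4 µM for 24 h. Lysis in ice-cold RIPA buffer with protease/phosphatase inhibitors; protein measured by Bradford. Fifty µg per lane resolved on 12% SDS-PAGE and transferred to PVDF. Blocked 2 h, primary antibody overnight at 4 °C, chemiluminescent detection; β-actin as loading control.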

| Structure (SMILES) | Activity (MCF7 [1]) | Activity (MCF7 [2]) [%] | Activity (MCF7 [3]) [%] | Activity (MCF7 [4]) [%] | GI50 (HOP-62) [nM] | GI50 (MCF7 [5]) [nM] | Activity (MCF7 [6]) [%] | GI50 (SiHa) [nM] | GI50 (A2780) [nM] | GI50 (ZR-75-1) [nM] | GI50 (PC-3) [nM] | GI50 [7] [nM] | GI50 (COLO 205) [nM] | GI50 (KB) [nM] | GI50 (A549) [nM] | GI50 [8] [nM] | Activity (MCF7 [9]) |
| --- | --- | --- | --- | --- | --- | --- | --- | --- | --- | --- | --- | --- | --- | --- | --- | --- | --- |
| COc1cc2c(cc1OCCCN1CCN(CCCOc3ccc4c(c3)CC[C@@H]3[C@@H]4CC[C@]4(C)[C@@H](O)CC[C@@H]34)CC1)N=C[C@@H]1C[C@@H](F)CN1C2=O | Active | 0.87 | 50.53 | 24.33 | 110 | < 100 | 24.01 | 150 | < 100 | < 100 | < 100 | 100 | 130 | 120 | < 100 | 110 | – |
| COc1cc2c(cc1OCc1cn(CCCCCOc3ccc4c(c3)CC[C@@H]3[C@@H]4CC[C@]4(C)[C@@H](O)CC[C@@H]34)nn1)N=C[C@@H]1CCCN1C2=O | – | – | – | – | 1690 | 140 | – | 1170 | 170 | 110 | 190 | 170 | 170 | 800 | 190 | 180 | – |
| COc1cc2c(cc1OCCCCCN1CCN(CCCCCOc3ccc4c(c3)CC[C@@H]3[C@@H]4CC[C@]4(C)[C@@H](O)CC[C@@H]34)CC1)N=C[C@@H]1CC(F)(F)CN1C2=O | – | – | – | – | 170 | 140 | – | 190 | 160 | 120 | 190 | 1320 | 170 | 810 | 130 | 150 | – |
| COc1cc2c(cc1OCCCCCN1CCN(CCCCCOc3ccc4c(c3)CC[C@@H]3[C@@H]4CC[C@]4(C)[C@@H](O)CC[C@@H]34)CC1)N=C[C@@H]1CCCN1C2=O | – | – | – | – | 1170 | 140 | – | 170 | 1700 | 170 | 190 | 170 | 1160 | 190 | 160 | 190 | – |
| COc1cc2c(cc1OCCCOc1ccc3c(c1)CC[C@@H]1[C@@H]3CC[C@]3(C)[C@@H](O)CC[C@@H]13)N=C[C@@H]1CC(F)(F)CN1C2=O | – | – | – | – | 2110 | 170 | – | 2810 | 2100 | 180 | 2400 | 2040 | 100 | 150 | 2810 | 2180 | – |
| COc1cc2c(cc1OCCCOc1ccc3c(c1)CC[C@@H]1[C@@H]3CC[C@]3(C)[C@@H](O)CC[C@@H]13)N=C[C@@H]1C[C@@H](F)CN1C2=O | – | – | – | – | 180 | 140 | – | 2120 | 170 | 140 | 190 | 1700 | 160 | 2160 | 180 | 190 | – |
| COc1cc2c(cc1OCc1cn(CCCCCOc3ccc4c(c3)CC[C@@H]3[C@@H]4CC[C@]4(C)[C@@H](O)CC[C@@H]34)nn1)N=C[C@@H]1CC(F)(F)CN1C2=O | Active | 0.74 | 55 | 21.8 | 190 | 110 | 22.3 | 1210 | 1800 | 180 | 170 | 180 | 160 | 190 | 170 | 190 | – |
| COc1cc2c(cc1OCCCN1CCN(CCCOc3ccc4c(c3)CC[C@@H]3[C@@H]4CC[C@]4(C)[C@@H](O)CC[C@@H]34)CC1)N=C[C@@H]1CCCN1C2=O | Active | 2.84 | 47.9 | 24.01 | 1140 | 110 | 25.2 | 130 | 1300 | 120 | 140 | 120 | 130 | 190 | 120 | 140 | – |
| COc1cc2c(cc1OCCCCCOc1ccc3c(c1)CC[C@@H]1[C@@H]3CC[C@]3(C)[C@@H](O)CC[C@@H]13)N=C[C@@H]1C[C@@H](F)CN1C2=O | – | – | – | – | 190 | 150 | – | 2310 | 190 | 170 | 190 | 1900 | 170 | 2170 | 180 | 180 | – |
| COc1cc2c(cc1OCCCOc1ccc3c(c1)CC[C@@H]1[C@@H]3CC[C@]3(C)[C@@H](O)CC[C@@H]13)N=C[C@@H]1CCCN1C2=O | – | – | – | – | 2230 | 170 | – | 2120 | 1190 | 1190 | 2080 | 170 | 160 | 2110 | 2100 | 2050 | – |
| COc1cc2c(cc1OCCCN1CCN(CCCOc3ccc4c(c3)CC[C@@H]3[C@@H]4CC[C@]4(C)[C@@H](O)CC[C@@H]34)CC1)N=C[C@@H]1CC(F)(F)CN1C2=O | – | – | – | – | 150 | < 100 | – | 160 | 110 | 120 | 130 | 100 | 140 | 170 | 120 | 130 | – |
| COc1cc2c(cc1OCCCCCOc1ccc3c(c1)CC[C@@H]1[C@@H]3CC[C@]3(C)[C@@H](O)CC[C@@H]13)N=C[C@@H]1CCCN1C2=O | – | – | – | – | 2240 | 170 | – | 2180 | 1190 | 1190 | 2190 | 180 | 190 | 2130 | 2200 | 2040 | – |
| C[C@]12CC[C@@H]3c4ccc(O)cc4CC[C@H]3[C@@H]1CC[C@@H]2O [ESTRADIOL] | Active | 0.83 | 50 | 23.8 | – | – | 25.26 | – | – | – | – | – | – | – | – | – | Active |
| COc1cc2c(cc1OCc1cn(CCCOc3ccc4c(c3)CC[C@@H]3[C@@H]4CC[C@]4(C)[C@@H](O)CC[C@@H]34)nn1)N=C[C@@H]1CC(F)(F)CN1C2=O | – | – | – | – | 180 | 110 | – | 1120 | 1270 | 170 | 140 | 170 | 140 | 190 | 170 | 170 | – |
| COc1cc2c(cc1OCc1cn(CCCOc3ccc4c(c3)CC[C@@H]3[C@@H]4CC[C@]4(C)[C@@H](O)CC[C@@H]34)nn1)N=C[C@@H]1CCCN1C2=O | – | – | – | – | 1180 | 120 | – | 1140 | 170 | 190 | 190 | 160 | 170 | 310 | 180 | 170 | – |
| COc1cccc2c1C(=O)c1c(O)c3c(c(O)c1C2=O)C[C@@](O)(C(=O)CO)C[C@@H]3O[C@H]1C[C@H](N)[C@H](O)[C@H](C)O1 [DOXORUBICIN HYDROCHLORIDE] | – | – | – | – | 140 | 170 | – | 170 | 160 | – | – | 100 | 140 | 170 | – | 170 | – |
| COc1cc2c(cc1OCCCCCOc1ccc3c(c1)CC[C@@H]1[C@@H]3CC[C@]3(C)[C@@H](O)CC[C@@H]13)N=C[C@@H]1CC(F)(F)CN1C2=O | – | – | – | – | 2110 | 170 | – | 2810 | 2120 | 190 | 2420 | 2170 | 200 | 140 | 2810 | 2190 | – |
| COc1cc2c(cc1OCCCCCN1CCN(CCCCCOc3ccc4c(c3)CC[C@@H]3[C@@H]4CC[C@]4(C)[C@@H](O)CC[C@@H]34)CC1)N=C[C@@H]1C[C@@H](F)CN1C2=O | – | – | – | – | 130 | 130 | – | 160 | 110 | < 100 | 170 | 150 | 140 | 140 | 110 | 130 | – |
